Compounds with a hit are over-represented: about 2.8% of the library has one in this group of screens.
EP2 mod: modulators of human EP2 prostaglandin E2 receptor. P43116. EP2-expressing cells, cAMP HTRF FRET, PGE2 co-stimulation. induction, % at 25 µM. AID 940. 260,000 tested, 0.83% active;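 active = compounds whose cAMP rise, as percent of the full-agonist control response, exceeds 60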;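 also: rat C6 glioma line stably carrying human EP2 under a CMV promoter; the protocol text gives 20 µM as final concentration; 100% = response of wells given 1 µM PGE2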
Target sequence (P43116 whole entry, looked up): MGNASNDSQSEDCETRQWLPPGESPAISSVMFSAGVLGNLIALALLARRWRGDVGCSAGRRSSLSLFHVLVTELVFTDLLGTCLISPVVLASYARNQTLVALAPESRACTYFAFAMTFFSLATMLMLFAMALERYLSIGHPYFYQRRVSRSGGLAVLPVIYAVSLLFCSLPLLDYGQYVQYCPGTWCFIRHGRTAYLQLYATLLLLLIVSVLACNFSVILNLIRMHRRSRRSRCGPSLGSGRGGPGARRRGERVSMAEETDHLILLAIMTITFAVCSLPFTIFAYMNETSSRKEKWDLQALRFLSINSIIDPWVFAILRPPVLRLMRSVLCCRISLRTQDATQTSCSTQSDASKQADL
NPY-Y1 PAM-ag: potentiators or agonists of human neuropeptide Y receptor Y1 | P25929 | NPY-Y1 expressing cells, potentiator/agonist activation | activation, % at 3.6 µM | 220,000 tested, 0.37% active | AID 1304; in the data active = activation above about 33%, passing the limit was not always enough;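 also: cells stimulated with NPY at EC10 then isoproterenol at EC100; 0% = low agonist plus stimulus and 100% = saturating agonist plus stimulus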
NPY Y2 blocker: blocks the human neuropeptide Y Y2 receptor; P49146; NPY-Y2 expressing cells, antagonist mode; inhibition, % at 2.7 µM; 140,000 tested, 0.99% active; AID 793; in the data active = inhibition above about 17%;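 also: 0% = vehicle with agonist challenge and 100% = reference antagonist with challenge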
NPY2 pot ag: human NPY-Y2 potentiation or agonism, primary screen; AID 1359; activation, % at 3.6 µM; cells expressing NPY-Y2, potentiator/agonist read-out; P49146; 220,000 tested, 0.45% active; in the data active = activation above about 27%;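 also: cells stimulated with NPY near EC25 plus isoproterenol at EC100; 0% = vehicle plus submaximal agonist and 100% = vehicle plus saturating agonist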
PGE2 EP2 inh: inhibitors of human EP2 prostaglandin E2 receptor; C6 glioma cells expressing human EP2, cAMP TR-FRET; cells stimulated with saturating PGE2; inhibition, % at 25 µM; 260,000 tested, 0.52% active; AID 1422;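 active = percent inhibition above 40 after rounding to a whole number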;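 also: rat C6 glioma host cells with rolipram phosphodiesterase inhibitor present; the protocol text gives 20 µM as final concentration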
NPY-Y1 antag: NPY-Y1 (human) receptor antagonism | P25929 | HEK293-CNG Y1 cells, membrane potential fluorescence; NPY at EC95, then isoproterenol | inhibition, % at 3.6 µM | 200,000 tested, 1% active | AID 1040;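 active = inhibition above the campaign mean inhibition of all tested compounds plus 3 SD, cut at about 20% in these data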;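 also: 0% = DMSO wells given NPY plus isoproterenol and 100% = isoproterenol alone without NPY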
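Material: HEK293 cells co-expressing NPY Y1 receptor and cyclic-nucleotide gated channel. Timing: compound incubation 1 h at room temperature, readout 45 min post-stimulation. Signal: fluorescence, membrane potential probe.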
Starred values were filed as active, the others as inactive; ! = not confirmed by another sample.

What do the screens show for `CN(C)c1ncnc2c1ncn2C1OC(CO)C(O)C1O` (centres undefined)?
EP2 mod: -1; NPY-Y1 PAM-ag: 9; NPY Y2 blocker: 2; NPY2 pot ag: -2; PGE2 EP2 inh: 15; NPY-Y1 antag: -2

How did CCCOc1ccc(-c2csc(NC(C)=O)n2)cc1 do in these assays?
EP2 mod: 17; PGE2 EP2 inh: 11

Results for Cc1nn2c(C(F)(F)F)c3c(nc2c1-c1ccccc1)CCC3 ?
EP2 mod: 62*; NPY-Y1 PAM-ag: 7; NPY2 pot ag: 2; PGE2 EP2 inh: 7; NPY-Y1 antag: 3

Results for COc1ccc(C(c2nnnn2CC2CCCO2)N2CCN(c3ccc(F)cc3)CC2)c(OC)c1 (centres undefined) ?
EP2 mod: 31; PGE2 EP2 inh: 15

Results for O=c1[nH]cnc2c1sc1nc3c(c(-c4ccc(Cl)cc4)c12)CCC3 ?
EP2 mod: 61*; NPY-Y1 PAM-ag: 18; NPY Y2 blocker: 3; NPY2 pot ag: -19; PGE2 EP2 inh: 10; NPY-Y1 antag: -1

What do the screens show for `O=C(/C(N=Nc1cccc(C(F)(F)F)c1)=C(/O)c1cccs1)C(F)(F)F`?
EP2 mod: -8; NPY-Y1 PAM-ag: 24; NPY2 pot ag: 1; PGE2 EP2 inh: 7

How did COCC(=O)Nc1sc2c(c1C(=O)OC)C(C(=O)OC)CC2 (centres undefined) do in these assays?
EP2 mod: -7; NPY-Y1 PAM-ag: -21; NPY Y2 blocker: 8; NPY2 pot ag: -10; PGE2 EP2 inh: 3; NPY-Y1 antag: -2

Results for CCSC(=O)N(CC)CC(=O)Nc1c(CC)cccc1CC ?
EP2 mod: 13; NPY-Y1 PAM-ag: -21; NPY Y2 blocker: 20*; NPY2 pot ag: -4; PGE2 EP2 inh: 14; NPY-Y1 antag: 16

How did CCn1c(SCC(=O)Nc2cc(C)ccc2C)nc2ccccc21 do in these assays?
EP2 mod: 53; PGE2 EP2 inh: 12

What do the screens show for `COC(=O)CSc1nnc(-c2ccc(S(=O)(=O)NCc3cccs3)cc2)o1`?
EP2 mod: -28; NPY-Y1 PAM-ag: 101*; NPY Y2 blocker: 2; NPY2 pot ag: 84*; PGE2 EP2 inh: 11; NPY-Y1 antag: -14

What do the screens show for `COc1ccc(OC)c(-c2cc(C(=O)O)c3cc4ccccc4cc3n2)c1`?
EP2 mod: 6; PGE2 EP2 inh: 55*

How did CC(C)N=c1scc(-c2ccco2)n1/N=C/c1ccc(O)c(O)c1 do in these assays?
EP2 mod: 0; NPY-Y1 PAM-ag: 50; NPY Y2 blocker: -6; NPY2 pot ag: 34*; PGE2 EP2 inh: 8; NPY-Y1 antag: -5

What do the screens show for `Cc1cccc(Oc2nc(-c3ccncc3)nc3ccccc23)c1`?
EP2 mod: 71*; NPY-Y1 PAM-ag: -33; NPY2 pot ag: -31; PGE2 EP2 inh: 5

Results for CCCC(=O)Nc1nnc(SCC(=O)NC2CCCC2)s1 ?
EP2 mod: 11; PGE2 EP2 inh: 6

What do the screens show for `Cn1ncc(Cl)c1C(=O)Nc1cccnc1`?
EP2 mod: 10; NPY-Y1 PAM-ag: 43*; NPY Y2 blocker: 5; NPY2 pot ag: -4; PGE2 EP2 inh: 6; NPY-Y1 antag: -2

Results for Cc1cc(-c2ccccc2)c2c(n1)sc1c(O)cc(=O)[nH]c12 ?
EP2 mod: 27; NPY-Y1 PAM-ag: -1; NPY2 pot ag: 1; PGE2 EP2 inh: 18

Results for CCC(c1nnnn1C(C)(C)CC)N(Cc1cc2c(C)cc(C)cc2[nH]c1=O)C1CCCCC1 (centres undefined) ?
EP2 mod: -2; PGE2 EP2 inh: 8

What do the screens show for `Cc1cc(N/N=C/c2ccncc2)nc2ccccc12`?
EP2 mod: -18; NPY-Y1 PAM-ag: -3; NPY2 pot ag: 3; PGE2 EP2 inh: 8; NPY-Y1 antag: 6

Results for c1ccc([C@H](c2cccc3c2ccc2ccccc23)[C@H](c2ccccc2)c2cccc3c2ccc2ccccc23)cc1 ?
EP2 mod: 8; PGE2 EP2 inh: 41*

Results for CC[n+]1c(/C=C2/Sc3ccc(OC)cc3N2C)ccc2cc(OC)ccc21 ?
EP2 mod: -103; PGE2 EP2 inh: 123*

What do the screens show for `CN(C(=O)COc1ccccc1C(=O)NCCOc1ccccc1)c1ccccc1`?
EP2 mod: -67; NPY-Y1 PAM-ag: -80; NPY Y2 blocker: 4; NPY2 pot ag: -5; PGE2 EP2 inh: 90*; NPY-Y1 antag: 2

How did Cc1cc(C)c2nc(C(F)(F)F)nc(N3CCN(C(=O)c4ccco4)CC3)c2c1 do in these assays?
EP2 mod: 39; NPY-Y1 PAM-ag: 4; NPY Y2 blocker: 8; NPY2 pot ag: 1; PGE2 EP2 inh: 4; NPY-Y1 antag: 4

How did Cc1cc(Br)ccc1NC(=O)CN1C(=O)C2C3CC(c4ccccc4)C(C3)C2C1=O (centres undefined) do in these assays?
EP2 mod: -9; NPY-Y1 PAM-ag: 67*; NPY Y2 blocker: -6; NPY2 pot ag: 53*; NPY-Y1 antag: -22

How did Clc1ccc(CSc2nnc(COc3ccc4ccccc4c3)o2)cc1 do in these assays?
EP2 mod: -68; PGE2 EP2 inh: 8

What do the screens show for `COCc1cc(C)nc(SCc2cccc3ccccc23)c1C#N`?
EP2 mod: 47; PGE2 EP2 inh: 15

Results for CCn1c(C(CC(C)C)NC(=O)C2CCC(OC)CC2)nc2cccnc21 (centres undefined) ?
EP2 mod: -18; PGE2 EP2 inh: 15

What do the screens show for `CCOC(=O)c1c(NC(=O)CC2SC(N)=NC2=O)sc2c1CCC(C)C2` (centres undefined)?
EP2 mod: 68*!; NPY-Y1 PAM-ag: -20; NPY Y2 blocker: 2; NPY2 pot ag: 5; PGE2 EP2 inh: 12; NPY-Y1 antag: 0

Results for Cc1ccc(CN2CCN(Cc3c(C)nn(-c4ccc(F)cc4)c3C)CC2CCO)o1 (centres undefined) ?
EP2 mod: -29; NPY-Y1 PAM-ag: -17; NPY2 pot ag: -16; PGE2 EP2 inh: 5; NPY-Y1 antag: 0

How did CCCn1c(SCC(=O)Nc2cc(OC)cc(OC)c2)nnc1-c1ccncc1 do in these assays?
EP2 mod: -25; PGE2 EP2 inh: 7

What do the screens show for `CCn1c(COc2cccc(C)c2C)nnc1SCC(=O)N1CCCCCC1`?
EP2 mod: -16; PGE2 EP2 inh: 21

How did Cc1nn(CC(=O)N2CCC(C(=O)c3nccs3)CC2)c(=O)c2ccccc12 do in these assays?
EP2 mod: -6

How did Cc1ccc2cc(CN(Cc3ccco3)Cc3nnnn3C3CCCCC3)c(=O)[nH]c2c1C do in these assays?
EP2 mod: 70*; PGE2 EP2 inh: 9

Results for COc1ccc(CNc2cc(C)nc3cc(-c4cccc(F)c4)nn23)cc1OC ?
EP2 mod: 11; PGE2 EP2 inh: 14

What do the screens show for `CCOC(=O)CSc1nnc(CNc2ccccc2Cl)n1-c1ccc(OC)cc1`?
EP2 mod: -3; PGE2 EP2 inh: 8

Results for CCOc1ccccc1C(=O)Nc1nc2c(s1)C(=O)CC(C)(C)C2 ?
EP2 mod: -22; PGE2 EP2 inh: 69*

Compound activity deposited in PubChem BioAssay by several laboratories.
